# The list is not random: actives were taken first. Their share in the collection is about 1.5%.
# FLuc inh counter: inhibits firefly luciferase, flagging false hits in luciferase inhibition screens; inhibition, % at 10 µM; 200,000 compounds, 1.5% hits; P08659; ATPLite firefly luciferase biochemical luminescence, 10 min;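 active = inhibition above about 50% when tested at 10 µM, limit read from the data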
# Target sequence (P08659 whole entry, looked up): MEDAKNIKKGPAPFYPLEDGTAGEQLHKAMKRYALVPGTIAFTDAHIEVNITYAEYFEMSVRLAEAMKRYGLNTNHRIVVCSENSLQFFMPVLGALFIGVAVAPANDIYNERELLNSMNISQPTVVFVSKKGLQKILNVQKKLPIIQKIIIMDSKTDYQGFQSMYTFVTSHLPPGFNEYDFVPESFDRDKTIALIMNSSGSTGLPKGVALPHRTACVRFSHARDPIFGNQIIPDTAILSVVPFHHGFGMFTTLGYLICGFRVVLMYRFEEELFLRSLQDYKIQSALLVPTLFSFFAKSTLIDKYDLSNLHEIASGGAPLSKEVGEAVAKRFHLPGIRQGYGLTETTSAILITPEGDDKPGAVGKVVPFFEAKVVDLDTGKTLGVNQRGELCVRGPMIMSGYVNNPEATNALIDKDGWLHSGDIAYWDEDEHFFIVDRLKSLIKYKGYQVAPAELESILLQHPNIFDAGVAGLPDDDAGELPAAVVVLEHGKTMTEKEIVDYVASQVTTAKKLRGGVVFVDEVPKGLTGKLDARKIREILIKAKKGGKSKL
# TRAIL sens C8: sensitizes caspase-8 expressing cells to TRAIL | NB7+C8 cells + TRAIL, ATPlite viability luminescence | inhibition (viability loss, TRAIL sensitization), % at 10 µM | 360,000 compounds, 1% hits;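 active = compounds causing at least 50% loss of cell viability in the single-dose screen, relative to plate controls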
# PPC-1+TRAIL kill: kills PPC-1 cancer cells in the presence of TRAIL. PPC-1 cells + TRAIL, ATPLite viability luminescence. cell killing (% activity), % at 4 µM or 5 µM. 220,000 compounds, 0.41% hits;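 active = cell killing above 50% in the first pass at 4 µM, then a duplicate retest at 5 µM averaging 50% or more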;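 also: plate controls were cells with TRAIL plus DMSO for no effect and medium-only wells lacking cells for full effect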
# FLuc stim CS: firefly luciferase counter-screen for stimulation assays; P08659; ATPlite luciferase biochemical, luminescence, 10 min; 0 = ATP-free wells, 1 = DMSO control; activation factor at 10 µM; 200,000 tested, under 10 active; AID 1027;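 active = luciferase activation factor, scaled between plate controls, of at least 2 with compound at 10 µM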
#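 System: luciferase plus luciferin reagent, cell-free; medium: PBS as buffer for the ATP substrate; dosing: test compounds dosed from 2 mM stocks in 100% DMSO; timing: 10 min post-reagent at room temperature; measured by: luminescence measurement of luciferase light output; evaluation: luciferase activation, seen as luminescence increase over controls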
# The depositor's hits bear a star; / = no result shown.
SMILES,FLuc inh counter,TRAIL sens C8,PPC-1+TRAIL kill,FLuc stim CS
COc1ccccc1Nc1nc(N)nc(CCl)n1,/,92*,26,/
COc1ccc(OCc2nc3ccccc3[nH]2)cc1,70*,48,44,0.3
COc1ccc2cc(CCNS(=O)(=O)c3c(C)cc(C)cc3C)c(=O)[nH]c2c1,/,-11,/,/
CCCc1nnc(NC(=O)C2CCN(C(=O)c3ccco3)CC2)s1,/,11,/,/
Cc1cc(C)n(-c2ccc(C(=O)Nc3ccccn3)cc2)n1,65*,49,-17,0.3
CCCc1nc2c(=O)n(C)c(=O)nc-2n(C)n1,-5,96*,43,1.1
O=C(Nc1ccccn1)c1ccc(C(=O)c2ccccc2)cc1,/,20,/,/
CC(=O)ONC(=Nc1ccccc1)c1nonc1N,/,1,14,/
O=C(c1[nH]c(C(F)(F)F)nc1-c1ccccc1)N1CCN(C(=O)C2CCCO2)CC1 (stereo unspecified),/,12,/,/
O=C(NCCc1ccccn1)c1ccc(OC(F)F)cc1,65*,37,32,0.3
COc1ccc(C(=O)O/N=C(\N)Cc2ccc(Cl)cc2)cc1OC,-5,94*,6,1.1
COc1ccc(N(C(=O)CCl)C(C(=O)NCCc2ccccc2)c2cccs2)cc1 (stereo unspecified),-9,98*,47,1.1
O=C(N/N=C/c1ccc(C(F)(F)F)cc1)c1ccc(O)cc1,53*,23,26,0.5
CCc1ccccc1N1CC(C(=O)Nc2cc(S(=O)(=O)N3CCCC3)ccc2Cl)CC1=O (stereo unspecified),/,4,/,/
CC(C)(C)c1ccc2c(c1)C(=O)c1ccccc1C2=O,72*,56*,24,0.3
O=C(O)c1ccc(/C=C/c2nc3ccccc3c(=O)[nH]2)cc1,/,4,/,/
O=C(O)Cn1ncc2ccccc2c1=O,-3,-4,18,1
Cc1ccc2nc(NC(=O)c3ccc4ncsc4c3)sc2c1,41,39,32,0.6
CCC(COC)Oc1cc(NCc2ccccc2)c2ncn(C(C)C)c2c1 (stereo unspecified),/,58*,/,/
CC1CCCCC1NC(=O)COc1ncnc2sccc12 (stereo unspecified),/,-4,/,/
N/C(=N/OC(=O)c1cccc([N+](=O)[O-])c1)c1cccc([N+](=O)[O-])c1,-1,-17,36,1
Cc1ccc(-c2cc(C(=O)N3CCOCC3)no2)cc1,/,69*,/,/
CN(C)S(=O)(=O)c1cc(NC(=O)COC(=O)CC2Sc3ccccc3NC2=O)ccc1Cl (stereo unspecified),/,-2,/,/
O=C(NCc1ccc(Cl)cc1)C(=O)c1cn(CC(=O)N2CCOCC2)c2ccccc12,/,4,/,/
CC(C)(C)c1ccc(C(=O)O/N=C(\N)Cc2cccs2)cc1,/,94*,/,/
SMILES,FLuc inh counter,TRAIL sens C8,PPC-1+TRAIL kill,FLuc stim CS
Cc1ccc(-c2nc(-c3ccncc3)no2)cc1Cl,/,1,/,/
Cc1ccc(-n2c(C)cc(C(=O)NS(=O)(=O)c3ccc(C)cc3)c2C)cc1,-2,-9,14,1
COC(=O)c1cc(=O)nc(NN=Cc2ccco2)s1,/,3,/,/
COc1ccccc1N1CCN(C(=O)CSc2ncccc2-c2nc3ccccc3[nH]2)CC1,-1,-6,8,1
CCC(=O)OCOc1ccc(/C=C2/CCC(CN(C)C)C2=O)cc1 (stereo unspecified),/,72*,/,/
CCc1nc2ccc(C(=O)Nc3cccc(NS(C)(=O)=O)c3)cn2c1N(CC)CCOC,/,5,/,/
Cc1ccc(S(=O)(=O)/N=C2\C(=O)c3ccccc3C([O-])=C2n2cc[n+](CCC(C)C)c2)cc1,-3,37,-7,1
COc1cccc(OCc2nn3c(=O)c(-c4ccccc4)nnc3s2)c1,/,-9,/,/
O=C(N/N=C\c1ccccn1)c1ccccc1O,69*,18,16,0.3
O=[N+]([O-])c1ccc(-c2cn3ccccc3n2)cc1,/,28,/,/
Cc1nc2oc3ccc(Cl)cc3c(=O)c2cc1C(=O)O,/,14,/,/
CC1CCc2c(sc(NC(=O)c3cccn3C)c2C(N)=O)C1 (stereo unspecified),/,15,/,/
Cc1ccccc1-c1nc2sc(C)c(C)c2c(=O)o1,/,-4,/,/
N/C(=N\OC(=O)c1ccc([N+](=O)[O-])cc1Cl)c1ccccn1,/,88*,/,/
O=C(Cc1cccs1)Nc1cccc(-c2nc3cc4ccccc4cc3[nH]2)c1,75*,73*,47,0.2
COC(=O)c1ccc(COC(=O)c2ccc(CS(=O)(=O)c3ccc(C)cc3)cc2)cc1,-8,10,-6,1.1
Cc1nc(NC(=O)/C=C/c2ccco2)sc1C,34,46,7,0.7
CCOC(=O)COn1c(=O)c(-c2cc3ccccc3o2)[n+]([O-])c2ccccc21,52*,39,29,0.5
CCOC(=O)c1csc(NC(=O)c2cc(=O)c3ccccc3o2)n1,17,1,8,0.8
COc1cccc(-c2cnc3c(NC(C)=O)cc(-c4cccc(C(=O)NCCN(C)C)c4)cn23)c1,/,-8,/,/
COc1ccc(NC(=O)C2Cc3c(-c4cccc(F)c4)ccnc3O2)cc1OC (stereo unspecified),/,22,/,/
C=C1CC(Cn2cc(Br)c(=O)[nH]c2=O)(c2ccc(-c3ccccc3)cc2)OC1=O (stereo unspecified),/,94*,/,/
CCN1CCN(CC(=O)N2N=C(c3cccs3)CC2c2ccc(OC)c(OC)c2)C(=O)C1=O (stereo unspecified),-7,21,31,1.1
Cc1c(C(=O)NCc2cccc(C(F)(F)F)c2)sc(=O)n1Cc1ccc(F)cc1,/,-8,/,/
Cc1ccc(Nc2nc(-c3ccccc3)cs2)nc1,/,43,/,/
SMILES,FLuc inh counter,TRAIL sens C8,PPC-1+TRAIL kill,FLuc stim CS
Cc1ccnc(NC(=O)CNC(=O)c2sc3ccccc3c2Cl)c1,/,-1,/,/
COc1cccc(-c2nc(CCl)cs2)c1,7,8,-1,0.9
O=C1/C(=C\c2cccnc2)CCc2ccccc21,63*,11,4,0.4
O=C1/C(=C/N(C(=O)c2ccco2)c2ccc(Br)cc2)Sc2ccccc21,83*,57*,15,0.2
Clc1ccc(CN2CCc3c([nH]c4ccccc34)C2)cc1Cl,/,54*,/,/
O=C(Nc1ccc2cn[nH]c2c1)c1ccccc1F,53*,22,16,0.5
Cc1ccc(C(=O)Nc2ccc3c(c2)nc2n3CCSC2)cc1,62*,22,45,0.4
CCOc1ccc2nc(/N=C/c3c(C)[nH]n(-c4ccc(C)cc4)c3=O)sc2c1,65*,37,35,0.3
Cc1cc(CN2CCCC(N3CCc4ccccc4C3)C2)cc(C)c1O (stereo unspecified),/,6,/,/
c1cc(-c2cccs2)nc(-c2cccs2)c1,3,1,11,1
COCCCn1c(C(=O)Nc2ccc3c(c2)OCO3)cc2c(=O)n3cccc(C)c3nc21,/,54*,/,/
Cc1cc(C(=O)Nc2ccccn2)cs1,57*,15,29,0.4
Nc1nnc(-c2cccnc2)s1,1,6,-2,1
CC(=O)Nc1ccc(Nc2nnc(-c3ccc(O)cc3)c3ccccc23)cc1,/,4,/,/
O=C(NC(=S)Nc1ccc2c(c1)OCCO2)c1ccccc1F,50*,23,10,0.5
CSc1nc(O)c(/C=C2\C=Nc3ccccc32)[nH]1,60*,9,23,0.4

# Screening results as filed in PubChem.
